In ChEMBL document CHEMBL1155297, “Synthesis, antimicrobial and antioxidant activities of substituted pyrazoles, isoxazoles, pyrimidine and thioxopyrimidine derivatives” (2009):

How the values were obtained:
Type in all cases: functional
Staphylococcus aureus [1] = assay: Antibacterial activity against Staphylococcus aureus NCIM 5021 at 100 ug/disk after 24 hrs by agar disk diffusion method; settings: NCIM 5021, 24 h, read-out: IZ
In short: (§1)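 Agar disc diffusion on nutrient agar plates pre-inoculated with each bacterium. Sterile 6 mm filter-paper discs were moistened with compound in DMSO at the stated per-disc amount. Plates were incubated at 37 °C, and the growth-inhibition zone diameter was read after 24 h. Each determination was run in triplicate, and the mean of three independent readings is reported.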

Bacillus subtilis [2] = assay: Antibacterial activity against Bacillus subtilis NCIM 2063 at 100 ug/disk after 24 hrs by agar disk diffusion method; settings: NCIM 2063, 24 h, read-out: IZ; in short: as §1
Curvularia lunata [3] = assay: Antifungal activity against Curvularia lunata NCIM 716 at 200 ug/disk after 48 hrs by agar disk diffusion method; settings: NCIM 716, 48 h, read-out: IZ
In short: (§2)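 Fungal disc diffusion on nutrient agar plates pre-inoculated with each fungus. 6 mm sterile paper discs carried the compound in DMSO at the stated amount per disc. Plates were held at 37 °C, and inhibition-zone diameter was measured after 48 h. Values are the mean of three independent triplicate readings.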

Fusarium solani [4] = assay: Antifungal activity against Fusarium solani NCIM 1330 at 200 ug/disk after 48 hrs by agar disk diffusion method; settings: NCIM 1330, 48 h, read-out: IZ; in short: as §2
Klebsiella pneumoniae [5] = assay: Antibacterial activity against Klebsiella pneumoniae NCIM 2957 at 200 ug/disk after 24 hrs by agar disk diffusion method; settings: NCIM 2957, 24 h, read-out: IZ; in short: as §1
[6] = Antioxidant activity assessed as nitric oxide production at 100 uM after 120 mins by Griess reagent method
In short: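 Nitric oxide assay with Griess read-out. At intervals, 0.5 ml of incubation solution was mixed with 0.5 ml Griess reagent (1% sulfanilamide, 0.1% N-naphthylethylenediamine dihydrochloride, 2% o-phosphoric acid in water). The control received an equal amount of solvent and was handled identically.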

Proteus vulgaris [7] = assay: Antibacterial activity against Proteus vulgaris NCIM 2027 at 100 ug/disk after 24 hrs by agar disk diffusion method; settings: NCIM 2027, 24 h, read-out: IZ; in short: as §1
Aspergillus niger [8] = assay: Antifungal activity against Aspergillus niger NCIM 596 at 100 ug/disk after 48 hrs by agar disk diffusion method; settings: NCIM 596, 48 h, read-out: IZ; in short: as §2
Aspergillus niger [9] = assay: Antifungal activity against Aspergillus niger NCIM 596 at 200 ug/disk after 48 hrs by agar disk diffusion method; settings: NCIM 596, 48 h, read-out: IZ; in short: as §2
Proteus vulgaris [10] = assay: Antibacterial activity against Proteus vulgaris NCIM 2027 at 200 ug/disk after 24 hrs by agar disk diffusion method; settings: NCIM 2027, 24 h, read-out: IZ; in short: as §1
Staphylococcus aureus [11] = assay: Antibacterial activity against Staphylococcus aureus NCIM 5021 at 200 ug/disk after 24 hrs by agar disk diffusion method; settings: NCIM 5021, 24 h, read-out: IZ; in short: as §1
Fusarium solani [12] = assay: Antifungal activity against Fusarium solani NCIM 1330 at 100 ug/disk after 48 hrs by agar disk diffusion method; settings: NCIM 1330, 48 h, read-out: IZ; in short: as §2
Bacillus subtilis [13] = assay: Antibacterial activity against Bacillus subtilis NCIM 2063 at 200 ug/disk after 24 hrs by agar disk diffusion method; settings: NCIM 2063, 24 h, read-out: IZ; in short: as §1
Curvularia lunata [14] = assay: Antifungal activity against Curvularia lunata NCIM 716 at 100 ug/disk after 48 hrs by agar disk diffusion method; settings: NCIM 716, 48 h, read-out: IZ; in short: as §2
[15] = system: Radical scavenging activity; assay: Antioxidant activity assessed as DPPH free radical scavenging activity at 100 uM after 20 mins
In short: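 DPPH scavenging: compound solutions were added to DPPH in dioxane/ethanol and kept at ambient temperature for 20 min. Absorbance was read at 517 nm. The test–control difference was expressed as percent DPPH radical scavenging.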

Klebsiella pneumoniae [16] = assay: Antibacterial activity against Klebsiella pneumoniae NCIM 2957 at 100 ug/disk after 24 hrs by agar disk diffusion method; settings: NCIM 2957, 24 h, read-out: IZ; in short: as §1

SMILES: Cc1ccc(C(=O)CC(C(=O)c2ccc(C)cc2)C2C(=N)ON=C2N)cc1 (stereo unspecified)
- zone of inhibition at 100 µg/disc (Staphylococcus aureus [1]): 22 mm
- zone of inhibition at 100 µg/disc (Bacillus subtilis [2]): 26 mm
- zone of inhibition at 200 µg/disc (Curvularia lunata [3]): 33 mm
- zone of inhibition at 200 µg/disc (Fusarium solani [4]): 34 mm
- zone of inhibition at 200 µg/disc (Klebsiella pneumoniae [5]): 24 mm
- inhibition [6]: 54.3%
- zone of inhibition at 100 µg/disc (Proteus vulgaris [7]): 21 mm
- zone of inhibition at 100 µg/disc (Aspergillus niger [8]): 24 mm
- zone of inhibition at 200 µg/disc (Aspergillus niger [9]): 27 mm
- zone of inhibition at 200 µg/disc (Proteus vulgaris [10]): 23 mm
- zone of inhibition at 200 µg/disc (Staphylococcus aureus [11]): 25 mm
- zone of inhibition at 100 µg/disc (Fusarium solani [12]): 32 mm
- zone of inhibition at 200 µg/disc (Bacillus subtilis [13]): 28 mm
- zone of inhibition at 100 µg/disc (Curvularia lunata [14]): 31 mm
- inhibition [15]: 58.1%
- zone of inhibition at 100 µg/disc (Klebsiella pneumoniae [16]): 22 mm

SMILES: CN1C(=N)C(C(CS(=O)(=O)c2ccccc2)S(=O)(=O)c2ccccc2)C(=N)N(C)C1=O (stereo unspecified)
- zone of inhibition at 100 µg/disc (Staphylococcus aureus [1]): 13 mm
- zone of inhibition at 100 µg/disc (Bacillus subtilis [2]): 14 mm
- zone of inhibition at 200 µg/disc (Curvularia lunata [3]): 20 mm
- zone of inhibition at 200 µg/disc (Fusarium solani [4]): 16 mm
- zone of inhibition at 200 µg/disc (Klebsiella pneumoniae [5]): 12 mm
- inhibition [6]: 26.9%
- zone of inhibition at 100 µg/disc (Proteus vulgaris [7]): 10 mm
- zone of inhibition at 100 µg/disc (Aspergillus niger [8]): 14 mm
- zone of inhibition at 200 µg/disc (Aspergillus niger [9]): 16 mm
- zone of inhibition at 200 µg/disc (Proteus vulgaris [10]): 12 mm
- zone of inhibition at 200 µg/disc (Staphylococcus aureus [11]): 15 mm
- zone of inhibition at 100 µg/disc (Fusarium solani [12]): 13 mm
- zone of inhibition at 200 µg/disc (Bacillus subtilis [13]): 16 mm
- zone of inhibition at 100 µg/disc (Curvularia lunata [14]): 16 mm
- inhibition [15]: 27.7%
- zone of inhibition at 100 µg/disc (Klebsiella pneumoniae [16]): 9 mm

SMILES: Cc1ccc(S(=O)(=O)CC(C2C(=N)N(C)C(=O)N(C)C2=N)S(=O)(=O)c2ccc(C)cc2)cc1 (stereo unspecified)
- zone of inhibition at 100 µg/disc (Staphylococcus aureus [1]): 11 mm
- zone of inhibition at 100 µg/disc (Bacillus subtilis [2]): 12 mm
- zone of inhibition at 200 µg/disc (Curvularia lunata [3]): 16 mm
- zone of inhibition at 200 µg/disc (Fusarium solani [4]): 14 mm
- zone of inhibition at 200 µg/disc (Klebsiella pneumoniae [5]): 11 mm
- inhibition [6]: 24.6%
- zone of inhibition at 100 µg/disc (Proteus vulgaris [7]): 8 mm
- zone of inhibition at 100 µg/disc (Aspergillus niger [8]): 10 mm
- zone of inhibition at 200 µg/disc (Aspergillus niger [9]): 13 mm
- zone of inhibition at 200 µg/disc (Proteus vulgaris [10]): 10 mm
- zone of inhibition at 200 µg/disc (Staphylococcus aureus [11]): 13 mm
- zone of inhibition at 100 µg/disc (Fusarium solani [12]): 11 mm
- zone of inhibition at 200 µg/disc (Bacillus subtilis [13]): 14 mm
- zone of inhibition at 100 µg/disc (Curvularia lunata [14]): 13 mm
- inhibition [15]: 24.8%
- zone of inhibition at 100 µg/disc (Klebsiella pneumoniae [16]): 9 mm

SMILES: N=C1ON=C(N)C1C(CC(=O)c1ccccc1)C(=O)c1ccccc1 (stereo unspecified)
- zone of inhibition at 100 µg/disc (Staphylococcus aureus [1]): 23 mm
- zone of inhibition at 100 µg/disc (Bacillus subtilis [2]): 24 mm
- zone of inhibition at 200 µg/disc (Curvularia lunata [3]): 32 mm
- zone of inhibition at 200 µg/disc (Fusarium solani [4]): 31 mm
- zone of inhibition at 200 µg/disc (Klebsiella pneumoniae [5]): 25 mm
- inhibition [6]: 43.5%
- zone of inhibition at 100 µg/disc (Proteus vulgaris [7]): 21 mm
- zone of inhibition at 100 µg/disc (Aspergillus niger [8]): 27 mm
- zone of inhibition at 200 µg/disc (Aspergillus niger [9]): 29 mm
- zone of inhibition at 200 µg/disc (Proteus vulgaris [10]): 24 mm
- zone of inhibition at 200 µg/disc (Staphylococcus aureus [11]): 26 mm
- zone of inhibition at 100 µg/disc (Fusarium solani [12]): 30 mm
- zone of inhibition at 200 µg/disc (Bacillus subtilis [13]): 27 mm
- zone of inhibition at 100 µg/disc (Curvularia lunata [14]): 30 mm
- inhibition [15]: 42.3%
- zone of inhibition at 100 µg/disc (Klebsiella pneumoniae [16]): 23 mm

SMILES: Cc1ccc(S(=O)(=O)CC(C2C(=N)ON=C2N)S(=O)(=O)c2ccc(C)cc2)cc1 (stereo unspecified)
- zone of inhibition at 100 µg/disc (Staphylococcus aureus [1]): 26 mm
- zone of inhibition at 100 µg/disc (Bacillus subtilis [2]): 26 mm
- zone of inhibition at 200 µg/disc (Curvularia lunata [3]): 30 mm
- zone of inhibition at 200 µg/disc (Fusarium solani [4]): 31 mm
- zone of inhibition at 200 µg/disc (Klebsiella pneumoniae [5]): 27 mm
- inhibition [6]: 81.5%
- zone of inhibition at 100 µg/disc (Proteus vulgaris [7]): 24 mm
- zone of inhibition at 100 µg/disc (Aspergillus niger [8]): 26 mm
- zone of inhibition at 200 µg/disc (Aspergillus niger [9]): 29 mm
- zone of inhibition at 200 µg/disc (Proteus vulgaris [10]): 25 mm
- zone of inhibition at 200 µg/disc (Staphylococcus aureus [11]): 27 mm
- zone of inhibition at 100 µg/disc (Fusarium solani [12]): 28 mm
- zone of inhibition at 200 µg/disc (Bacillus subtilis [13]): 29 mm
- zone of inhibition at 100 µg/disc (Curvularia lunata [14]): 28 mm
- inhibition [15]: 80.8%
- zone of inhibition at 100 µg/disc (Klebsiella pneumoniae [16]): 25 mm

SMILES: CN1C(=N)C(C(CC(=O)c2ccccc2)C(=O)c2ccccc2)C(=N)N(C)C1=O (stereo unspecified)
- zone of inhibition at 100 µg/disc (Staphylococcus aureus [1]): 10 mm
- zone of inhibition at 100 µg/disc (Bacillus subtilis [2]): 9 mm
- zone of inhibition at 200 µg/disc (Curvularia lunata [3]): 15 mm
- zone of inhibition at 200 µg/disc (Fusarium solani [4]): 13 mm
- zone of inhibition at 200 µg/disc (Klebsiella pneumoniae [5]): 9 mm
- inhibition [6]: 22.6%
- zone of inhibition at 100 µg/disc (Proteus vulgaris [7]): 6 mm
- zone of inhibition at 100 µg/disc (Aspergillus niger [8]): 12 mm
- zone of inhibition at 200 µg/disc (Aspergillus niger [9]): 16 mm
- zone of inhibition at 200 µg/disc (Proteus vulgaris [10]): 8 mm
- zone of inhibition at 200 µg/disc (Staphylococcus aureus [11]): 13 mm
- zone of inhibition at 100 µg/disc (Fusarium solani [12]): 11 mm
- zone of inhibition at 200 µg/disc (Bacillus subtilis [13]): 11 mm
- zone of inhibition at 100 µg/disc (Curvularia lunata [14]): 13 mm
- inhibition [15]: 23.8%
- zone of inhibition at 100 µg/disc (Klebsiella pneumoniae [16]): 7 mm
